Bioassay records: PubChem BioAssay, several laboratories
In the library only some 0.6% were active in any assay of this set; here they are far more common.
Rad51 HR inh: blocks human Rad51 in homologous recombination; Q06609; hRad51 DNA strand exchange, fluorescence dequenching; 200,000 tested, 0.085% active; inhibition, % at 10 µM;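 active = inhibition above 40% at the single screening dose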;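 also: 0% = DMSO control wells and 100% = blanks with heterologous ssDNA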
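Material: Human Rad51 nucleoprotein filaments preassembled on unlabelled ssDNA | Also added: Labelled 47-mer dsDNA for strand exchange | Dosing: Single dose, 10 µM final compound | Schedule: 30-min compound preincubation and 15-min exchange, both room temperature | Technique: Fluorescence dequenching at 485/520 nm | Measure: Percent inhibition relative to plate controls and blanks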
PMI act hi M6P: increases human PMI activity with near-saturating mannose 6-phosphate; P34949; coupled PMI enzyme assay, resazurin fluorescence, 20 min; stronger effect = higher value; 1 = untreated enzyme, 0 = substrate-free blank; activation factor at 20 µM; 190,000 tested, 0.34% active; AID 1216;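 active = activation factor of 2 or more at 20 µM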
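Test system: human PMI in coupled enzyme assay; Input: PMI at 15 ng/mL final; Medium: HEPES buffer, pH 7.4; Schedule: 20 min incubation at room temperature; Technique: resorufin fluorescence at Ex 544/Em 590 nm; Compound: 20 µM single dose; Probe or stimulus: Near-saturating mannose-6-phosphate, 1.0 mM.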
PMI act: phosphomannose isomerase (human) activation. purified human PMI, coupled resazurin fluorescence, 20 min; stronger effect = higher value; 1 = vehicle control, 0 substrate-free wells. activation factor at 20 µM. 190,000 tested, 0.005% active;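 active = activation factor of 2 or more at 20 µM, relative to plate controls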
TNAP inh hi DEA: blocks human TNAP under high phosphate acceptor concentration; purified TNAP, CDP-star luminescence, 1 M DEA; P05186; 200,000 tested, 0.03% active; inhibition, % at 20 µM;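 active = over 50% inhibition of tissue-nonspecific alkaline phosphatase at 20 µM in the single-dose screen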;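 also: plate controls were DMSO wells for no effect and EDTA-quenched wells as full inhibition for full effect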
Target sequence (P05186 whole entry, looked up): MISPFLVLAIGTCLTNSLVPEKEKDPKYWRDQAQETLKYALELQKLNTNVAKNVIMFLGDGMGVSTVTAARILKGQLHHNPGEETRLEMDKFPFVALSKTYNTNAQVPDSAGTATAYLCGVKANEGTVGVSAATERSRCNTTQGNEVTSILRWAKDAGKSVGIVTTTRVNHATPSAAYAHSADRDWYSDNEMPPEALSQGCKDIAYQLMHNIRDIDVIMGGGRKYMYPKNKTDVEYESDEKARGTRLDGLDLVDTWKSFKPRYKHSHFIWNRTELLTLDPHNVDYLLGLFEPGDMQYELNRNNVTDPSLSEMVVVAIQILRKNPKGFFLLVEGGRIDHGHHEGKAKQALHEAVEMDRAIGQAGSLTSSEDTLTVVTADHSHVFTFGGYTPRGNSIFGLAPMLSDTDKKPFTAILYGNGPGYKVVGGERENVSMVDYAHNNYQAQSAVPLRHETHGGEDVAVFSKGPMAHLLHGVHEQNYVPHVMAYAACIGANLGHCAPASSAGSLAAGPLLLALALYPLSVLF
TNAP inh noacc: blocks human TNAP activity with no phosphate acceptor present | P05186 | AID 1012 | inhibition, % at 20 µM | purified TNAP, CDP-star luminescence, 30 min | 200,000 tested, 0.26% active;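 active = tissue-nonspecific alkaline phosphatase inhibition above about 50% at 20 µM in the single-dose screen, limit read from the data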;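 also: 0% = DMSO negative control and 100% = EDTA positive control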
TNAP act hiacc: TNAP (human) activation, high acceptor | P05186 | purified TNAP, CDP-star luminescence, 1 M DEA, 30 min; stronger effect = higher value; 0 = EDTA background, 1 = DMSO-only activity | activation factor at 20 µM | 200,000 tested, under 10 active | AID 1136;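 active = activation factor at least 2 at 20 µM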
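Test system – human TNAP · Doses – 20 µM single point · Incubation – 30 min, room temperature · Signal – luminescent substrate turnover signal · Read-out basis – activation factor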
Starred values were filed as active, the others as inactive; x = no result shown.

SMILES	Rad51 HR inh	PMI act hi M6P	PMI act	TNAP inh hi DEA	TNAP inh noacc	TNAP act hiacc
COc1cc2[nH]c(=S)nc(NC3CCCC3)c2cc1OC	-3	2.5*	1.8	-4	-9	1
Cc1cc(-c2ccc(Cl)s2)n[nH]1	x	1	1	-6	55*	1.1
CCOC(=O)c1cnc(NCc2ccccc2)nc1C	-2	0.9	0.9	-1	-8	1
CCN=C(N/N=C/c1ccc([N+](=O)[O-])cc1)SC	-4	2.1*	1.2	2	6	1
Cc1nnc(SCc2ccccc2)n(N)c1=O	5	1	0.9	0	-12	1
COc1ccc(C(=O)NNc2ccccc2)cc1	x	2.4*	1.7	2	-19	1
COCC(=O)Nc1c(C(=O)Nc2cccc(OC)c2)oc2ccccc12	-3	0.9	0.9	-2	-5	1
CCOC(=O)C(C)On1c(-c2cccc(Cl)c2)nc2ccc([N+](=O)[O-])cc21 (stereo not drawn)	10	2*	1.6	2	-2	1
O=C(Nc1nc(-c2ccc(Br)cc2)cs1)c1cccnc1	9	1.1	1.1	-7	-18	1.1
Cc1ccc(N/N=C(\C#N)C(N)=S)c(C)c1	x	3*	1.8	4	33	1
O=C(O)c1ccc(N/N=C/c2ccc(F)c(F)c2)cc1	-1	1.9	1.4	5	-6	1
Cc1cc(C(=O)N/N=C/c2c(C)nn(-c3ccccc3)c2C)n[nH]1	-18	x	x	x	x	x
O=C1C2C3C=CC(C3)C2C(=O)N1CCC(=O)N1CCc2ccccc21 (stereo not drawn)	5	1	1	-1	-5	1
O=C(Cc1ccccc1)Nc1cccc(N2C(=O)C=CC2=O)c1	x	2.1*	1.5	-3	-16	1
Oc1ccc(/C(Cc2ccc3ccccc3n2)=N\Nc2ccccc2)c(O)c1	x	2.3*	1.7	8	6	0.9
CCOCCCNC(=S)NCCNc1nc2ccc(C)cc2cc1C#N	-7	2*	1.5	2	-11	1
Cc1cccc(OCCn2c(CCCO)nc3ccccc32)c1	-3	0.8	0.9	-1	-4	1
COc1ccc(/C(C)=N/Nc2ccc(C(=O)O)cc2)cc1OC	x	2.5*	1.8	4	-14	1
O=C(C1=C[C@@H]2[C@H]3C(=O)N(c4cccc(Cl)c4)C(=O)[C@H]3[C@@H](C(=O)c3ccc(Cl)cc3)N2C=C1)c1ccccc1	-14	2.2*	1.5	-4	3	1
Cc1cc2oc(=O)cc(CN3CCOCC3)c2cc1C	-1	1	1	0	-4	1
O=C(CSCc1ccccc1Cl)NN=C1CCCCCC1	-5	0.9	0.9	-3	-11	1
CC1(C)Cc2nc(N3CCOCC3)c(C#N)cc2CO1	5	0.9	0.9	-2	-9	1
CS/C(=N\S(=O)(=O)c1ccccc1)c1ccccc1	2	2*	1.7	8	-2	0.9
CCOC(=O)C1(C)/C(=N/Nc2ccc(Cl)cc2)C(=O)C(=O)N1c1ccccc1 (stereo not drawn)	10	2.2*	1.6	12	17	0.9
O=C1Nc2ccccc2N(O)N1c1cc(-c2ccccc2)[nH]n1	2	0.9	1	-2	81*	1
SMILES	Rad51 HR inh	PMI act hi M6P	PMI act	TNAP inh hi DEA	TNAP inh noacc	TNAP act hiacc
COc1cc(C2Nc3ccc4ncccc4c3C3=C2C(=O)CC(C)(C)C3)cc(OC)c1O (stereo not drawn)	-9	0.7	0.6	-5	-10	1.1
O=C(NC1CCCCC1)C(c1ccc(O)c(O)c1)N(C(=O)Cn1nnc2ccccc21)c1cccc(O)c1 (stereo not drawn)	x	0.8	0.5	0	51*	1
CCOC(=O)c1c(NC(=O)CN2CCCCC2)sc2c1CCC(C=O)=C2Cl	-1	1	0.9	-3	-6	1
COc1cccc(NC(=O)Cc2ccccc2)c1	-1	1	0.9	-9	-12	1.1
S=C1NC2(CCCCC2)Nc2ccccc21	4	2.5*	1.7	-1	5	1
Cc1ccc(NC(=O)Nc2ccc(S(N)(=O)=O)cc2)cc1	6	1	1.1	1	-6	1
C/C(=N\NC(=O)CSCc1ccccc1Cl)c1cc(O)ccc1O	-3	1	1	6	75*	0.9
Cn1cc(CNCc2cnc3ccccn23)c(-c2ccc(Oc3ccccc3)cc2)n1	-8	1	1	39	74*	0.6
COc1cc(/C=C/C(=O)CC(=O)/C=C/c2ccc(O)c(OC)c2)ccc1O	-386	0.8	0.9	53*	44	0.5
COCCn1c(=NC(=O)CSC(C)=O)sc2cc(OC)ccc21	6	1	1	-2	-7	1
COc1ccccc1N(CC(=O)NCC(C)C)S(=O)(=O)c1cccs1	-2	1.1	1.1	-6	-10	1.1
CCOC(=O)Cn1c(C)cc(=O)c2ccccc21	-1	0.6	0.9	-5	-11	1
O=C1NN=C(CSc2n[nH]c(=S)s2)CS1	-92	2.1*	0.9	-1	-2	1
CC(C)[C@H](NS(=O)(=O)c1cccc(Cl)c1)C(=O)OCC(=O)N1CCN(c2ccccc2)CC1	2	2*	1.4	-3	-2	1
CCC1(c2ccc(F)cc2)NC(=O)N(CC(=O)Nc2ccc(-c3nc4ccc(C)cc4s3)cc2)C1=O (stereo not drawn)	-6	1.1	1	2	-11	1
O=C1c2ccccc2NC(c2ccc(Cl)cc2Cl)N1O (stereo not drawn)	-5	1.3	1.3	-7	-8	1.1
COc1ccc(-c2cc(N3C(=O)Nc4ccccc4N3O)n[nH]2)cc1	9	0.8	0.8	2	75*	1
CCn1c(SCC(=O)N2CCN(c3ccccc3)CC2)nnc1-c1ccncc1	-1	2.6*	1.7	-4	-11	1
O=S(=O)(c1ccc(C2CCCCC2)cc1)N1CCN(c2ncccn2)CC1	-6	1	0.9	-5	-13	1
S=C1NC2(CCCCCC2)N=C1c1ccccc1	3	1	1	4	-7	1
CCOCCCNC(=S)NCCCNc1nc2ccc(C)cc2cc1C#N	0	2.1*	1.6	-6	-25	1.1
COc1cccc(NC(=O)N2CCCC2)c1	43*	0.9	1	-2	-9	1
